Assay results as given in ChEMBL document CHEMBL1128440 (J Med Chem, 1995).
Values joined by “and” are separate entries in the source; they are usually repeats but may differ in a detail not shown here. Equal values may be shown once.

How the values were obtained:
Rattus norvegicus [1] = organism: Rattus norvegicus; experiment: Tissue biodistribution into estrogen-primed immature female rat lung at 3 hr time interval; assay type: ADME, organism-based; conditions: in vivo
In short: (§1)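 Immature female Sprague-Dawley rats (25 days old, ≈50 g, five per time point) primed with estradiol, 5 μg sc daily for 2 days in 50% ethanol/sunflower seed oil, used 24 h after the last injection. The 18F-labeled ligand was given iv by tail vein in 10% ethanol/saline. Decapitated at 1 or 3 h; blood and organs weighed and gamma-counted. Reported as %ID/g ± SD, n = 5.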

Rattus norvegicus [2] = organism: Rattus norvegicus; experiment: Tissue biodistribution into estrogen-primed immature female rat ovaries at 1 hr time interval; assay type: ADME, organism-based, Female gonad; conditions: in vivo; in short: as §1
Rattus norvegicus [3] = organism: Rattus norvegicus; experiment: Tissue biodistribution into estrogen-primed immature female rat liver at 1 hr low time interval; assay type: ADME, organism-based; conditions: in vivo; in short: as §1
Rattus norvegicus [4] = organism: Rattus norvegicus; experiment: Tissue biodistribution into estrogen-primed immature female rat uterus at 3 hr time interval; assay type: ADME, organism-based; conditions: in vivo; in short: as §1
Rattus norvegicus [5] = organism: Rattus norvegicus; experiment: Tissue biodistribution into estrogen-primed immature female rat kidney at 1 hr blocked time interval; assay type: ADME, organism-based; conditions: in vivo; in short: as §1
Rattus norvegicus [6] = organism: Rattus norvegicus; experiment: Tissue biodistribution into estrogen-primed immature female rat uterus/blood at 1 hr blocked time interval; assay type: ADME, organism-based; conditions: in vivo; in short: as §1
Rattus norvegicus [7] = organism: Rattus norvegicus; experiment: Tissue biodistribution into estrogen-primed immature female rat bone at 1 hr blocked time interval; assay type: ADME, organism-based, Bone element; conditions: in vivo; in short: as §1
Rattus norvegicus [8] = organism: Rattus norvegicus; experiment: Tissue biodistribution into estrogen-primed immature female rat uterus/muscle at 1 hr time interval; assay type: ADME, organism-based; conditions: in vivo
[9] = target: T1, Progesterone receptor (Homo sapiens) (UniProt P06401); experiment: Nonspecific binding affinity against progesterone receptor was estimated relative to compound R5020
T1 sequence (whole entry): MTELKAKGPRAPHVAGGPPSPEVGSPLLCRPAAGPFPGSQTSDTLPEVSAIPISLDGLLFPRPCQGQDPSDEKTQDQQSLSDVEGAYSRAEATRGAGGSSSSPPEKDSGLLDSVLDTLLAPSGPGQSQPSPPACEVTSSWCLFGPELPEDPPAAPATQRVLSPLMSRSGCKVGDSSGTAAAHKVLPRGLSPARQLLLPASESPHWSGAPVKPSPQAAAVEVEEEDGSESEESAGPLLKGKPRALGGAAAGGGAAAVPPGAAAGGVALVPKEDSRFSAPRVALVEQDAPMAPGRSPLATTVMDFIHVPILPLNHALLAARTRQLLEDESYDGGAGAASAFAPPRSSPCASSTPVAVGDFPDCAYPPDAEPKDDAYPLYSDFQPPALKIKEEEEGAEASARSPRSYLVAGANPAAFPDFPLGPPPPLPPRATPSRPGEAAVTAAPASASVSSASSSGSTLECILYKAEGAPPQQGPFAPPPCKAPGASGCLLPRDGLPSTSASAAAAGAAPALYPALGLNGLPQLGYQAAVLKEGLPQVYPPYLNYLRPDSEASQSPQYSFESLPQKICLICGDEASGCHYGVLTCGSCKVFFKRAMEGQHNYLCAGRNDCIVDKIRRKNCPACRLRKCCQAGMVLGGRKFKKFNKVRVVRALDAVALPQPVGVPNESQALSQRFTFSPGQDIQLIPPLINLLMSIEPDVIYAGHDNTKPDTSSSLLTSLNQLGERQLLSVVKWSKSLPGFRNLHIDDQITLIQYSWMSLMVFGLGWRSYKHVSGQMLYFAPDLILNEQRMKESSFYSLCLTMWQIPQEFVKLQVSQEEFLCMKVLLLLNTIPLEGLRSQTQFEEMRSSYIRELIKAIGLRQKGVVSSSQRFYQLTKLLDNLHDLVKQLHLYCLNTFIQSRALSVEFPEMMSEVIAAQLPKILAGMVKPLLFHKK

Rattus norvegicus [10] = organism: Rattus norvegicus; experiment: Tissue biodistribution into estrogen-primed immature female rat muscle at 1 hr low time interval; assay type: ADME, organism-based; conditions: in vivo; in short: as §1
Rattus norvegicus [11] = organism: Rattus norvegicus; experiment: Tissue biodistribution into estrogen-primed immature female rat muscle at 1 hr blocked time interval; assay type: ADME, organism-based; conditions: in vivo; in short: as §1
Rattus norvegicus [12] = organism: Rattus norvegicus; experiment: Tissue biodistribution into estrogen-primed immature female rat fat at 3 hr time interval; assay type: ADME, organism-based, Adipose tissue; conditions: in vivo; in short: as §1
Rattus norvegicus [13] = organism: Rattus norvegicus; experiment: Tissue biodistribution into estrogen-primed immature female rat uterus at 1 hr low time interval; assay type: ADME, organism-based; conditions: in vivo; in short: as §1
Rattus norvegicus [14] = organism: Rattus norvegicus; experiment: Tissue biodistribution into estrogen-primed immature female rat brain at 3 hr time interval; assay type: ADME, organism-based; conditions: in vivo; in short: as §1
Rattus norvegicus [15] = organism: Rattus norvegicus; experiment: Tissue biodistribution into estrogen-primed immature female rat uterus/blood at 1 hr low time interval; assay type: ADME, organism-based; conditions: in vivo; in short: as §1
Rattus norvegicus [16] = organism: Rattus norvegicus; experiment: Tissue biodistribution into estrogen-primed immature female rat bone at 1 hr time interval; assay type: ADME, organism-based, Bone element; conditions: in vivo; in short: as §1
Rattus norvegicus [17] = organism: Rattus norvegicus; experiment: Tissue biodistribution into estrogen-primed immature female rat blood at 1 hr blocked time interval; assay type: ADME, organism-based; conditions: in vivo; in short: as §1
Rattus norvegicus [18] = organism: Rattus norvegicus; experiment: Tissue biodistribution into estrogen-primed immature female rat lung at 1 hr low time interval; assay type: ADME, organism-based; conditions: in vivo; in short: as §1
Rattus norvegicus [19] = organism: Rattus norvegicus; experiment: Tissue biodistribution into estrogen-primed immature female rat fat at 1 hr low time interval; assay type: ADME, organism-based, Adipose tissue; conditions: in vivo; in short: as §1
Rattus norvegicus [20] = organism: Rattus norvegicus; experiment: Tissue biodistribution into estrogen-primed immature female rat muscle at 3 hr time interval; assay type: ADME, organism-based; conditions: in vivo; in short: as §1
Rattus norvegicus [21] = organism: Rattus norvegicus; experiment: Tissue biodistribution into estrogen-primed immature female rat uterus/muscle at 1 hr low time interval; assay type: ADME, organism-based; conditions: in vivo; in short: as §1
Rattus norvegicus [22] = organism: Rattus norvegicus; experiment: Tissue biodistribution into estrogen-primed immature female rat kidney at 1 hr time interval; assay type: ADME, organism-based; conditions: in vivo; in short: as §1
Rattus norvegicus [23] = organism: Rattus norvegicus; experiment: Tissue biodistribution into estrogen-primed immature female rat lung at 1 hr time interval; assay type: ADME, organism-based; conditions: in vivo; in short: as §1
Rattus norvegicus [24] = organism: Rattus norvegicus; experiment: Tissue biodistribution into estrogen-primed immature female rat brain at 1 hr blocked time interval; assay type: ADME, organism-based; conditions: in vivo; in short: as §1
Rattus norvegicus [25] = organism: Rattus norvegicus; experiment: Tissue biodistribution into estrogen-primed immature female rat fat at 1 hr blocked time interval; assay type: ADME, organism-based, Adipose tissue; conditions: in vivo; in short: as §1
Rattus norvegicus [26] = organism: Rattus norvegicus; experiment: Tissue biodistribution into estrogen-primed immature female rat uterus/blood at 3 hr time interval; assay type: ADME, organism-based; conditions: in vivo; in short: as §1

Q: What does the source list for `C[C@]12CCC3C(CCC4=CC(=O)CC[C@@H]43)C1C[C@H]1OC(c3ccco3)O[C@]12C(=O)CF` (stereo partly specified)?
A: Injected dose/g (Rattus norvegicus [1]): 0.31%; Injected dose/g (Rattus norvegicus [2]): 2.76%; Injected dose/g (Rattus norvegicus [3]): 1.81%; Injected dose/g (Rattus norvegicus [4]): 7.83%; Injected dose/g (Rattus norvegicus [5]): 1.72%; uterus/blood ratio (Rattus norvegicus [6]): 3.68; Injected dose/g (Rattus norvegicus [7]): 1.29%; Uterus to muscle uptake ratio (Rattus norvegicus [8]): 11.63%; NSB [9]: 0.83 and 1.06; Injected dose/g (Rattus norvegicus [10]): 0.41%; Injected dose/g (Rattus norvegicus [11]): 0.71%; Injected dose/g (Rattus norvegicus [12]): 2.36%; Injected dose/g (Rattus norvegicus [13]): 5.18%; Injected dose/g (Rattus norvegicus [14]): 0.18%; Injected dose/g (Rattus norvegicus [15]): 14.95%; Injected dose/g (Rattus norvegicus [16]): 1.11%; Injected dose/g (Rattus norvegicus [17]): 0.46%; Injected dose/g (Rattus norvegicus [18]): 1.51%; Injected dose/g (Rattus norvegicus [19]): 2.15%; Injected dose/g (Rattus norvegicus [20]): 0.26%; Injected dose/g (Rattus norvegicus [21]): 12.85%; Injected dose/g (Rattus norvegicus [22]): 1.66%; Injected dose/g (Rattus norvegicus [23]): 2.38%; Injected dose/g (Rattus norvegicus [24]): 0.49%; Injected dose/g (Rattus norvegicus [25]): 2.4%; uterus/blood ratio (Rattus norvegicus [26]): 48
